High-throughput results (PubChem)
Most compounds without a hit are left out; they make up all but 2.3% or so of the library.
HSP90 inh: inhibitors of HSP90 luciferase refolding in rabbit reticulocyte lysate | luciferase refolding luminescence, 3 h | inhibition, % at 5.6 µM | hit rate 0.91% among 290,000 | AID 1789;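 active means inhibition above the screen-wide mean plus 3 SD, computed separately per campaign, cut at about 16% in these data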;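 further: inhibitors lower the luminescence because luciferase stays unfolded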
STAT3 inh: inhibitors of IL-6 induced STAT3 signaling | U3A cells, IL-6 STAT3-luciferase reporter, luminescence; host cell line lacks STAT1 | inhibition, % at 5.5 µM | hit rate 0.89% among 190,000 | AID 862;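 active means inhibition above the mean inhibition across all screened compounds plus 3 SD, cut at about 44% in these data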
TRAIL sens C8: sensitizes caspase-8 expressing cells to TRAIL; inhibition (viability loss, TRAIL sensitization), % at 10 µM; NB7+C8 cells + TRAIL, ATPlite viability luminescence; hit rate 1% among 360,000;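 active means compounds causing at least 50% loss of cell viability in the single-dose screen, relative to plate controls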
STAT1 blocker: inhibitors of IFN-gamma induced STAT1 signaling | hit rate 0.35% among 200,000 | NIH 3T3 STAT1-luciferase reporter, luminescence | inhibition, % at 5.5 µM;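 active means inhibition above a set limit, the mean inhibition across all tested compounds plus 3 SD, cut at about 34% in these data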
PPC-1+TRAIL kill: PPC-1 cancer cell killing with TRAIL present. PPC-1 cells + TRAIL, ATPLite viability luminescence. cell killing (% activity), % at 4 µM or 5 µM. hit rate 0.41% among 220,000. AID 1443;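 active means cell killing above 50% in the first pass at 4 µM, then a duplicate retest at 5 µM averaging 50% or more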
STAT3 act: activators of IL-6 induced STAT3 signaling. U3A cells, IL-6 STAT3-luciferase reporter, luminescence; 100% = signal with IL-6 EC80 alone. activation (% of control), % at 5.6 µM. hit rate 0.91% among 190,000. AID 871;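 active means activation above the screen-wide mean of compound activation plus 3 SD, cut at about 130% in these data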
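Test system: STAT3-luciferase reporter U3A cells; Detection: reporter luminescence signal; Times: 1 h compound pre-exposure, 6 h IL-6 stimulation, 37 °C; Benchmarks: IL-6-only high control; Also added: IL-6 stimulus at 33 ng/mL final.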
HSP90 confirm: confirmation of HSP90 inhibitors. shares compounds with HSP90 inh. rabbit reticulocyte lysate, luciferase refolding luminescence, 3 h. inhibition, % at 5.9 µM. hit rate 64% among 2,300. AID 1846; in the data active means inhibition above about 18%
FLuc counter: firefly luciferase inhibition, HSP90 counter-screen. AID 1847. hit rate 48% among 2,300. inhibition, % at 5.9 µM. shares compounds with HSP90 inh. purified native firefly luciferase, luminescence;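 active means inhibition above the mean inhibition of all tested sample wells plus 3 SD, cut at about 10% in these data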
Target sequence (P08659 whole entry, looked up): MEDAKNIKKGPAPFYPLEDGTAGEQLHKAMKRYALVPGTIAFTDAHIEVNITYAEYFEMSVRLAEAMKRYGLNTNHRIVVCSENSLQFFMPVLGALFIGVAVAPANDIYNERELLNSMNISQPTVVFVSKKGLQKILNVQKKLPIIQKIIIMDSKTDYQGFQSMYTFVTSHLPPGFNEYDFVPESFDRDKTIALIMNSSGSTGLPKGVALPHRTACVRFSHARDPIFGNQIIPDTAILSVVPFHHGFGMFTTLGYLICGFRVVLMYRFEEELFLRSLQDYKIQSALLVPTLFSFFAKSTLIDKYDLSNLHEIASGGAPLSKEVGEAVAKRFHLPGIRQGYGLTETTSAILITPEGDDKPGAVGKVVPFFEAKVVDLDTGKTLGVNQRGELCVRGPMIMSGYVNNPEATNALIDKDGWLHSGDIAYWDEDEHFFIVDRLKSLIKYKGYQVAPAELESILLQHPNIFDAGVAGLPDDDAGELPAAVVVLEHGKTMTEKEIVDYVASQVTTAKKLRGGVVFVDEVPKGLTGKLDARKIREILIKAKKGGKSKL
Numbers stand for hits; n = inactive; x = not tested or not shown.

SMILES	HSP90 inh	STAT3 inh	TRAIL sens C8	STAT1 blocker	PPC-1+TRAIL kill	STAT3 act	HSP90 confirm	FLuc counter
CN(C)c1ccc(/C=C2\SC(N3CCCCC3)=NC2=O)cc1	45	x	n	x	x	x	55	60
O=C(NC12CC3CC(CC(C3)C1)C2)c1ccc(-c2ccccc2Cl)o1	25.7	n	n	n	n	n	37.6	30.1
Oc1cc(-c2ccncc2)cc2cccnc12	x	x	n	x	x	x	x	x
CC(C)n1cc(/C=N/Nc2ccc(C(=O)O)cc2)c2ccccc21	63	x	n	x	x	x	71	62
O=C(CSc1nnnn1C1CCCCC1)Nc1ccccc1F	n	n	n	n	n	n	x	x
Clc1nc2c(-c3ccccc3)nnn2c2ccccc12	n	x	n	x	n	x	x	x
CC/C(=N\Nc1nncc2ccccc12)c1ccc(F)cc1	17	x	n	x	x	x	n	n
Cc1cccc(N=C2NN=C(c3c(C)[nH]c4ccccc34)CS2)c1	n	n	n	n	n	n	x	x
O=C(Cn1c(=O)n(Cc2ccco2)c(=O)c2c3c(sc21)CCCC3)Nc1ccccc1	n	n	n	n	n	n	x	x
Cc1[nH]n(C(N)=S)c(=O)c1N=Nc1ccc([N+](=O)[O-])cc1Cl	18	x	n	x	x	x	n	n
CC(NC(=O)COc1cccnc1[N+](=O)[O-])c1ccc(F)cc1 (centres undefined)	30	x	n	x	x	x	n	n
COc1ccc(CC(=O)Nc2cc(=O)n(C)c(=O)n2C)cc1OC	n	n	n	n	n	n	x	x
C/C(=N\NC(=O)c1ccc(N/N=C(\C)c2ccc(O)cc2)cc1)c1ccc(O)cc1	27	x	n	x	n	x	n	n
Cc1cc2ccccc2n1CCNC(=O)c1ccccc1	40	n	n	n	n	n	51	n
CCCCn1c(NC(C)=O)c(C#N)c2nc3ccccc3nc21	24	n	n	n	n	n	n	n
CC1CN(C(=O)COC(=O)c2ccc(C#N)cc2)CC(C)O1 (centres undefined)	48	x	n	x	x	x	n	n
Cc1cc(C(=O)COC(=O)c2cc(Cl)ccc2N)c(C)n1Cc1ccco1	n	n	n	n	n	n	x	x
COc1ccccc1C(=O)Nc1nc2cc3c(cc2s1)OCO3	n	x	n	x	n	x	x	x
CCN1CCN(C(c2cccs2)C(C)NC(=O)c2cccc(OC)c2OC)CC1 (centres undefined)	n	n	n	n	n	n	x	x
O=c1oc(Nc2cccc(F)c2)nc2ccccc12	17.5	n	n	n	n	n	n	n
CC(=O)c1ccc(NC(=O)Cn2cnc(S(=O)(=O)N3CCCC3)c2)cc1	26.4	x	n	x	x	x	n	n
CN1C(C(=O)NCc2ccco2)=CC(c2ccc(F)cc2)=NS1(=O)=O	56	x	n	x	x	x	n	n
O=C(O)c1ccc(N/N=C/c2cn(Cc3ccccc3F)c3ccccc23)cc1	36	x	n	x	n	x	39	32
O=C(O)c1ccc2c3n(nc2c1)-c1ccc(Cl)cc1CO3	84	x	x	x	x	x	75	27
C/C(=N/NC(=O)c1ccccn1)c1c[nH]c2ccccc12	n	x	n	x	n	x	x	x
SMILES	HSP90 inh	STAT3 inh	TRAIL sens C8	STAT1 blocker	PPC-1+TRAIL kill	STAT3 act	HSP90 confirm	FLuc counter
O=C(c1cc(-c2ccc(Br)cc2)on1)N1CCOCC1	18.9	x	n	x	x	x	38.3	29.1
Cc1cc(C(=O)O)ccc1N/C=C1\CCCC(C)C1=O (centres undefined)	34	n	n	n	n	n	70	32
CC1=CC(C)(C)Nc2ccc(OC(=O)c3cccnc3)cc21	n	n	n	n	n	n	x	x
O=C(O)c1cc(N/N=C/C=C/c2ccccc2)ccc1Cl	27	n	n	n	n	n	37	n
COc1ccc(NC(=O)C2Cc3c(-c4ccc(Cl)cc4)ccnc3O2)cc1OC (centres undefined)	x	x	n	x	x	x	x	x
COc1ccc(/C=N/NC(=O)c2nn(-c3ccccc3)c(=O)c3c(N)scc23)cc1	20	n	n	n	n	n	n	n
CC12CN3CC(C)(CN(C1)C3c1cc(Br)ccc1O)C2=O (centres undefined)	n	n	n	n	n	n	x	x
O=C(COc1cccnc1[N+](=O)[O-])Nc1ccc(F)cc1	x	x	n	x	x	x	x	x
Nc1c(C(=O)c2ccc(Br)cc2)oc2ccccc12	n	n	n	n	n	n	x	x
COc1ccc(Nc2nc(-c3cccc(OC)c3O)nc3ccccc23)cc1	n	x	n	x	x	x	x	x
Cc1nn2c(=O)c(NC(=O)c3ccc(Cl)cc3)cnc2s1	n	n	n	n	n	n	x	x
COc1ccc(C(=O)Nc2ccc3ccccc3n2)c(OC)c1OC	41	x	83	x	x	x	68	65
Cc1ccccc1OCC(=O)Nc1cccc(C(=O)O)c1	97	103	n	97	n	n	91	86
CC1=NN(c2ccc(C)cc2)C(=O)/C1=C\c1ccc(Br)s1	n	n	n	n	n	n	x	x
CC(=O)N(C)c1ccc(N=Nc2c(C)[nH]n(C(N)=S)c2=O)cc1	20	n	n	n	n	n	n	n
Cc1c(-c2ccccc2)oc2c(C(=O)N3CCN(c4ccc([N+](=O)[O-])cc4)CC3)cccc2c1=O	21	n	n	n	n	n	n	n
Fc1ccccc1N1CCN(c2ncnc3nc[nH]c23)CC1	n	x	n	x	n	x	x	x
Cc1nn(-c2ccccc2)c(Cl)c1/C=N/Nc1ccc(Cl)c(C(=O)O)c1	38	44	n	42	52	n	84	78
CC(=O)N(C1=C(N2CCOCC2)C(=O)c2ccccc2C1=O)c1ccc(C(=O)O)cc1	24.3	x	n	x	n	x	n	n
CCOc1ccc2[nH]c3c(N4CCN(C(=O)c5ccco5)CC4)ncnc3c2c1	n	x	n	x	n	x	x	x
COCC(C)N=C1NN=C(c2cc(C)n(Cc3ccccc3Cl)c2C)CS1 (centres undefined)	34	n	n	n	n	n	65	55
CCN(CC)c1ccc(/C=N/Nc2nc3ccccc3[nH]2)c(O)c1	40	n	n	n	n	n	23	n
O=C1c2ccccc2C(=O)c2[nH]c(=O)[nH]c21	24	x	75	x	x	x	19	n
CN1C(=O)CC(c2cn(Cc3ccccc3)c3ccccc23)C1=O (centres undefined)	n	x	n	x	n	x	x	x
CCC(C)[C@@H](CN(N=O)[C@@H](Cc1ccccc1)CN(C)N=O)N(CCc1ccccc1)N=O (some centres undefined)	n	x	n	n	n	x	x	x
C/C(=N\OC(=O)c1c(-c2ccccc2Cl)noc1C)c1ccncc1	n	n	n	n	n	n	x	x
O=C(CN1CCN(c2ccc(F)cc2)CC1)Nc1ccccc1Br	n	x	n	x	x	x	x	x
CCOc1ccc(NC(=S)Nc2ccc3nsnc3c2)cc1	n	n	n	n	n	n	x	x
